Experimental data taken from ChEMBL document CHEMBL1137540, “Synthesis and in vitro evaluation of leishmanicidal and trypanocidal activities of N-quinolin-8-yl-arylsulfonamides” (Bioorg Med Chem, 2007).

Assays:
[1] = Cytotoxicity against Vero cells by MTT assay; type: cell-based; conditions: African green monkey
Method in brief: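 Vero cells were exposed to compounds for 72 h at 37 °C, then incubated with MTT for 4 h. Formazan was dissolved in DMSO and read at 540 nm. CC50 was derived by linear regression, with ANOVA and Dunnett's test.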

[2] = tested on: Trypanosoma cruzi; experiment: Antiprotozoal activity against Trypanosoma cruzi Y in vero cells; type: functional, organism-based
[3] = tested on: Leishmania amazonensis; experiment: Antiprotozoal activity against Leishmania amazonensis 575 in vero cells; type: functional, organism-based; conditions: promastigotes, in the assay text read “promastigotes” for “in vero cells”
Method in brief: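 Axenic growth assay: L. amazonensis 575 promastigotes were grown in Schneider's medium with 5% heat-inactivated FBS, and T. cruzi Y epimastigotes in LIT medium with 10% FBS. Parasites at 1 × 10^6 cells/ml were exposed to 0.2–100 µM for 72 h at 28 °C. Survivors were counted in a Neubauer chamber. Three experiments were run in triplicate, and IC50 was derived by linear regression.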

[4] = tested on: Leishmania chagasi; experiment: Antiprotozoal activity against Leishmania chagasi PP75 in vero cells; type: functional, organism-based
[5] = tested on: Leishmania amazonensis; experiment: Reduction of Leishmania amazonensis 575 infection in mouse peritoneal macrophage at 5 uM after 48 hrs; type: functional; set-up: scale not given: the % may be the effect or the level left
Method in brief: (§1)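 Peritoneal macrophages from female albino Swiss mice were grown on glass slides in DMEM with 20% heat-inactivated FBS at 37 °C, 5% CO2. Cells were infected with L. amazonensis promastigotes at 1:10 cell:parasite for 4 h, then treated for 48 h. Slides were methanol-fixed and Giemsa-stained, and 500 random cells were scored for infection rate. Values are the mean of two experiments.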

[6] = tested on: Leishmania amazonensis; experiment: Reduction of Leishmania amazonensis 575 infection in mouse peritoneal macrophage at 25 uM after 48 hrs; type: functional; set-up: scale not given: the % may be the effect or the level left; method in brief: as §1
[7] = tested on: Leishmania amazonensis; experiment: Reduction of Leishmania amazonensis 575 infection in mouse peritoneal macrophage at 1 uM after 48 hrs; type: functional; set-up: scale not given: the % may be the effect or the level left; method in brief: as §1
[8] = tested on: Trypanosoma cruzi; experiment: Reduction of Trypanosoma cruzi Y amastigotes infection in Vero cells at 1 uM after 48 hrs; type: functional; set-up: scale not given: the % may be the effect or the level left
Method in brief: (§2)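 Vero cells on glass slides in DMEM with 5% FBS at 37 °C, 5% CO2 were infected with culture-derived trypomastigotes at 1:10 cell:parasite for 6 h. Non-adherent parasites were washed off, and cells were treated for 48 h. Slides were methanol-fixed and Giemsa-stained, and 500 random cells were examined at 1000× for infection rate. Values are the mean of two experiments.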

[9] = tested on: Trypanosoma cruzi; experiment: Reduction of Trypanosoma cruzi Y amastigotes infection in Vero cells at 5 uM after 48 hrs; type: functional; set-up: scale not given: the % may be the effect or the level left; method in brief: as §2
[10] = tested on: Trypanosoma cruzi; experiment: Reduction of Trypanosoma cruzi Y amastigotes infection in Vero cells at 25 uM after 48 hrs; type: functional; set-up: scale not given: the % may be the effect or the level left; method in brief: as §2
[11] = tested on: Leishmania amazonensis; experiment: Reduction of Leishmania amazonensis 575 amastigotes infection in mouse peritoneal macrophage at 10 uM after 48 hrs; type: functional; set-up: scale not given: the % may be the effect or the level left; method in brief: as §1

O=S(=O)(Nc1cccc2cccnc12)c1cc(Br)c(Br)s1
CC50 [1]: 68.7 µM
IC50 [2]: > 100 µM
IC50 [3]: 2.85 µM
IC50 [4]: 0.53 µM

CCCc1ccc(S(=O)(=O)Nc2cccc3cccnc23)cc1
CC50 [1]: 64.4 µM
IC50 [2]: > 100 µM
Activity [5]: 52.2%
Activity [6]: 63.7%
Activity [7]: 18.7%
IC50 [3]: 14.5 µM
IC50 [4]: 14 µM

O=S(=O)(Nc1cccc2cccnc12)c1cnc(Cl)c(Br)c1
Activity [8]: 78.6%
CC50 [1]: 67.4 µM
Activity [9]: 85.2%
IC50 [2]: 31.8 µM
Activity [5]: 67.1%
Activity [10]: 96.4%
Activity [6]: 84.8%
Activity [7]: 52%
IC50 [3]: 2.25 µM
IC50 [4]: 0.56 µM

C[C@@H]1[C@H](O)[C@@H](C)/C=C/C=C/C=C/C=C/C=C/C=C/C=C/[C@H](O[C@@H]2O[C@H](C)[C@@H](O)[C@H](N)[C@@H]2O)C[C@@H]2O[C@](O)(C[C@@H](O)C[C@@H](O)[C@H](O)CC[C@@H](O)C[C@@H](O)CC(=O)O[C@H]1C)C[C@H](O)[C@H]2C(=O)O [AMPHOTERICIN B]
CC50 [1]: 98.4 µM
Activity [11]: 97%
IC50 [3]: 0.31 µM
IC50 [4]: 0.25 µM

O=S(=O)(Nc1cccc2cccnc12)c1ccc(Br)cc1
CC50 [1]: 88.7 µM
IC50 [2]: > 100 µM
IC50 [3]: 4.94 µM
IC50 [4]: 2.99 µM

CN(C)c1cccc2c(S(=O)(=O)Nc3cccc4cccnc34)cccc12
CC50 [1]: 84.2 µM
IC50 [2]: > 100 µM
Activity [5]: 48.2%
Activity [6]: Toxic
Activity [7]: 25.7%
IC50 [3]: 7.18 µM
IC50 [4]: 3.53 µM

O=C(Cn1ccnc1[N+](=O)[O-])NCc1ccccc1 [BENZNIDAZOLE]
CC50 [1]: > 1000 µM
IC50 [2]: 14.6 µM
Activity [10]: 92%

CCCc1ccc(S(=O)(=O)Nc2cc(OC)cc3ccc(C)nc23)cc1
IC50 [2]: > 100 µM
IC50 [3]: > 100 µM
IC50 [4]: > 100 µM

O=S(=O)(Nc1cccc2cccnc12)c1ccc(-c2ccccc2)cc1
CC50 [1]: 245 µM
IC50 [2]: > 100 µM
Activity [5]: 72.3%
Activity [6]: 82.1%
Activity [7]: 60%
IC50 [3]: 6.27 µM
IC50 [4]: 2.18 µM

O=S(=O)(Nc1cccc2cccnc12)c1ccc(F)cc1
IC50 [2]: > 100 µM
IC50 [3]: > 100 µM
IC50 [4]: > 100 µM

CCCc1ccc(S(=O)(=O)Nc2c(Br)cc(Br)c3cccnc23)cc1
IC50 [2]: > 100 µM
IC50 [3]: > 100 µM
IC50 [4]: > 100 µM

O=S(=O)(Nc1cccc2cccnc12)c1cc(F)cc(F)c1
CC50 [1]: 66.3 µM
IC50 [2]: > 100 µM
IC50 [3]: 2.12 µM
IC50 [4]: 0.45 µM

CC(C)c1cc(C(C)C)c(S(=O)(=O)Nc2cccc3cccnc23)c(C(C)C)c1
IC50 [2]: > 100 µM
IC50 [3]: > 100 µM
IC50 [4]: > 100 µM

O=[N+]([O-])c1ccc(S(=O)(=O)Nc2cccc3cccnc23)cc1
IC50 [2]: > 100 µM
IC50 [3]: > 100 µM
IC50 [4]: > 100 µM
